Experimental data published in ChEMBL document CHEMBL1123302, “Antagonists of substance P. Further modifications of substance P antagonists obtained by replacing either positions 7, 9 or 7, 8 and 11 of SP with D-amino acid residues” (J Med Chem, 1986).

Columns and labels:
[1] = molecular target: Substance-P receptor (Cavia porcellus) (UniProt P30547); test: In vitro inhibition of substance P (6-11) hexapeptide induced contractions of the guinea pig ileum at 5 uM.; assay type: tissue-based
Summary of the method: (§1)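 Agonist (SP or SP(6-11)-hexapeptide) dose-response curves on a 3-min cycle with 1-min contact, then washout. Dose ratio = agonist EC50 with antagonist / EC50 alone. At least two preparations per compound; ratios below 2 taken as insignificant.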

[2] = molecular target: Substance-P receptor (Cavia porcellus) (UniProt P30547); test: In vitro inhibition of substance P induced contractions of the guinea pig ileum at 10 uM.; assay type: tissue-based; summary of the method: as §1
[3] = molecular target: Substance-P receptor (Cavia porcellus) (UniProt P30547); test: In vitro inhibition of substance P induced contractions of the guinea pig ileum at 5 uM.; assay type: tissue-based; summary of the method: as §1
[4] = molecular target: Substance-P receptor (Cavia porcellus) (UniProt P30547); test: In vitro inhibition of substance P (6-11) hexapeptide induced contractions of the guinea pig ileum at 10 uM.; assay type: tissue-based; summary of the method: as §1
[5] = molecular target: Metabotropic glutamate receptor 3 (Rattus norvegicus) (UniProt P31422); test: Antagonistic activity against Glutamate receptor in rat spinal cord at concentration of 50 uM.; assay type: functional, tissue-based
Metabotropic glutamate receptor 3 (Rattus norvegicus), sequence (P31422 23-879 limits assumed): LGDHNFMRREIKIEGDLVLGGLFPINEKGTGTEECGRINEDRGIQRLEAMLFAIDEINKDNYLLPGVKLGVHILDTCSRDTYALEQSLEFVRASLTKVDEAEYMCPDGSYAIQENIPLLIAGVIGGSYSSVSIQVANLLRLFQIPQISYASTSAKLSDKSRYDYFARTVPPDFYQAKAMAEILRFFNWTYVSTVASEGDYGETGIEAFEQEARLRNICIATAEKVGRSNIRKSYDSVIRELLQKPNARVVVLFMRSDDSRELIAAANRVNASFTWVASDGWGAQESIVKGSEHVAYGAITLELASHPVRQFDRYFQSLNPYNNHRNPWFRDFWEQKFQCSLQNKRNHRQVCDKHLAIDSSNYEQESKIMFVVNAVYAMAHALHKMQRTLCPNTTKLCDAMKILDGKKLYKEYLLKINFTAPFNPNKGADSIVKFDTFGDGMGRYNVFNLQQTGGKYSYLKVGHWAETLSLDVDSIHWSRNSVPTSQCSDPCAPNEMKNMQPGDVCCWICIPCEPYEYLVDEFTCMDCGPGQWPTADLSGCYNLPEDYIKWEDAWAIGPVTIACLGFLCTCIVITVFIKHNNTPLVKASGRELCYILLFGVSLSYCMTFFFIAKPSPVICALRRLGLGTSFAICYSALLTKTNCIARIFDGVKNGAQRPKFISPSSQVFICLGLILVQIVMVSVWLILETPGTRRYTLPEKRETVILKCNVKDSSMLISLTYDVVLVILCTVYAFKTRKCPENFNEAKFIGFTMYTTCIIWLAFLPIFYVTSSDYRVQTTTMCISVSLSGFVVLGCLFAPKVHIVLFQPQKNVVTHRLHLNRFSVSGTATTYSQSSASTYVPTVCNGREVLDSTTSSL
Summary of the method: (§2)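 Neonatal rat spinal cord, hemisected sagittally, superfused at 1 mL/min with oxygenated Krebs-Henseleit medium containing 0.5% urethane at room temperature. Agonists were given in 2-mL doses in the superfusate. Antagonist was superfused continuously for at least 15 min before agonist retesting. Read-out was ventral root depolarization (DC potential, ventral root vs cord body), measured as amplitude and area of response.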

[6] = molecular target: Substance-P receptor (Rattus norvegicus) (UniProt P14600); test: Antagonistic activity against Substance P receptor in rat spinal cord at concentration of 5 uM.
Substance-P receptor (Rattus norvegicus), sequence (P14600 whole entry, looked up): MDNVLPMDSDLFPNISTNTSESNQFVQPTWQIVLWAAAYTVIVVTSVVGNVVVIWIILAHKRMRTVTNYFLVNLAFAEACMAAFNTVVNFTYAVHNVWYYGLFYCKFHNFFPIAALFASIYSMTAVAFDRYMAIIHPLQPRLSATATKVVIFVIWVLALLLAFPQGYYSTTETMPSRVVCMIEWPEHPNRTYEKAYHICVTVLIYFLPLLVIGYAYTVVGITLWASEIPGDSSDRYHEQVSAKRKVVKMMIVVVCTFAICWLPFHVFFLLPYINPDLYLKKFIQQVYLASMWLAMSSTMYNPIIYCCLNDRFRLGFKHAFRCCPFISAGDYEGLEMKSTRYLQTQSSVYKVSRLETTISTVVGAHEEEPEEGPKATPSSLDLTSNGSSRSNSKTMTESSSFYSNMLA

[7] = molecular target: Substance-P receptor (Rattus norvegicus) (UniProt P14600); test: Antagonistic activity against Substance P receptor in rat spinal cord at concentration of 50 uM.
[8] = molecular target: Substance-P receptor (Rattus norvegicus) (UniProt P14600); test: Antagonistic activity against Substance P(6-11) receptor in rat spinal cord at concentration of 5 uM.
[9] = molecular target: Substance-P receptor (Rattus norvegicus) (UniProt P14600); test: Antagonistic activity against Substance P(6-11) receptor in rat spinal cord at concentration of 50 uM.
[10] = molecular target: Metabotropic glutamate receptor 3 (Rattus norvegicus) (UniProt P31422); test: Antagonistic activity against Glutamate receptor in rat spinal cord at concentration of 0.5 uM.; assay type: functional, tissue-based; summary of the method: as §2
[11] = molecular target: Metabotropic glutamate receptor 3 (Rattus norvegicus) (UniProt P31422); test: Antagonistic activity against Glutamate receptor in rat spinal cord at concentration of 1.0 uM.; assay type: functional, tissue-based; summary of the method: as §2
[12] = molecular target: Metabotropic glutamate receptor 3 (Rattus norvegicus) (UniProt P31422); test: Antagonistic activity against Glutamate receptor in rat spinal cord at concentration of 10.0 uM.; assay type: functional, tissue-based; summary of the method: as §2
[13] = molecular target: Metabotropic glutamate receptor 3 (Rattus norvegicus) (UniProt P31422); test: Antagonistic activity against Glutamate receptor in rat spinal cord at concentration of 5.0 uM.; assay type: functional, tissue-based; summary of the method: as §2
[14] = molecular target: Substance-P receptor (Rattus norvegicus) (UniProt P14600); test: Antagonistic activity against Substance P receptor in rat spinal cord at concentration of 25 uM.
[15] = molecular target: Substance-P receptor (Rattus norvegicus) (UniProt P14600); test: Antagonistic activity against Substance P(6-11) receptor in rat spinal cord at concentration of 25 uM.
[16] = molecular target: Metabotropic glutamate receptor 3 (Rattus norvegicus) (UniProt P31422); test: Antagonistic activity against Glutamate receptor in rat spinal cord at concentration of 25 uM.; assay type: functional, tissue-based; summary of the method: as §2
[17] = molecular target: Metabotropic glutamate receptor 3 (Rattus norvegicus) (UniProt P31422); test: Antagonistic activity against Glutamate receptor in rat spinal cord at concentration of 5 uM.; assay type: functional, tissue-based; summary of the method: as §2
[18] = molecular target: Metabotropic glutamate receptor 3 (Rattus norvegicus) (UniProt P31422); test: Antagonistic activity against Glutamate receptor in rat spinal cord at concentration of 10 uM.; assay type: functional, tissue-based; summary of the method: as §2
[19] = molecular target: Substance-P receptor (Rattus norvegicus) (UniProt P14600); test: Antagonistic activity against Substance P receptor in rat spinal cord at concentration of 10 uM.
[20] = molecular target: Substance-P receptor (Rattus norvegicus) (UniProt P14600); test: Antagonistic activity against Substance P(6-11) receptor in rat spinal cord at concentration of 10 uM.

Substance-P receptor (Cavia porcellus), sequence (P30547 whole entry): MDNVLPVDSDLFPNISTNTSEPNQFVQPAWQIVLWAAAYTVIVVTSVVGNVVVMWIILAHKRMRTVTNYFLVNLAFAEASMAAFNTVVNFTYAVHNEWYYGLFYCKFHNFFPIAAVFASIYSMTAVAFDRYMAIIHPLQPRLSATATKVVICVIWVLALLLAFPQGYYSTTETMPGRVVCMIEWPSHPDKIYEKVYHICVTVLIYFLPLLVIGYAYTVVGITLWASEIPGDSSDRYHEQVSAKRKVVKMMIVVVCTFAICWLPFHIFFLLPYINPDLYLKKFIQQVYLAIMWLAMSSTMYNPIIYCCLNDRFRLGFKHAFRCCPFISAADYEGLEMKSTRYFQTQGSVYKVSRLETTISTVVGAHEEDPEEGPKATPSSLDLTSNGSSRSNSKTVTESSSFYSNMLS

| Activity [1] [dose ratio] | Activity [2] [dose ratio] | Activity [3] [dose ratio] | Activity [4] [dose ratio] | Change in amplitude response [5] [%] | Change in amplitude response [7] [%] | Change in amplitude response [9] [%] | Compound | further results |
| --- | --- | --- | --- | --- | --- | --- | --- | --- |
| 7.2 | 9.8 | 6.2 | 10.7 | – | – | – | COC(=O)[C@@H](CCSC)NC(=O)C(CC(C)C)NC(=O)[C@@H](Cc1c[nH]c2ccccc12)NC(=O)[C@H](Cc1c[nH]c2ccccc12)NC(=O)[C@@H](Cc1c[nH]c2ccccc12)NC(=O)[C@H](CCC(N)=O)NC(=O)[C@H](CCC(N)=O)NC(=O)[C@@H]1CCCN1C(=O)[C@H](CCCCNC(=O)OCc1ccccc1)NC(=O)[C@@H]1CCCN1C(=O)[C@H](CCCN=C(N)N)NC(=O)OCc1ccccc1 (stereo in doubt) | – |
| < 2 | < 2 | < 2 | < 2 | -50 | -62 | -80 | COC(=O)[C@@H](CCSC)NC(=O)C(CC(C)C)SCCNC(=O)[C@H](Cc1ccccc1)NC(=O)[C@@H](Cc1ccccc1)NC(=O)[C@H](CCC(N)=O)NC(=O)[C@H](CCC(N)=O)NC(=O)C1CCCN1C(=O)OC(C)(C)C (stereo in doubt) | Change in amplitude response [6]: 42%; Change in amplitude response [8]: -7% |
| – | – | – | – | – | – | – | COC(=O)[C@@H](CCSC)NC(=O)[C@H](CC(C)C)N(C)C(=O)CN(C)C(=O)[C@H](Cc1ccccc1)NC(=O)[C@@H](Cc1ccccc1)NC(=O)[C@H](CCC(N)=O)NC(=O)[C@H](CCC(N)=O)NC(=O)C1CCCN1C(=O)[C@H](CCCCNC(=O)OCc1ccccc1)NC(=O)C1CCCN1C(=O)[C@H](CCCN=C(N)N)NC(=O)OCc1ccccc1 (stereo in doubt) | Change in amplitude response [10]: 6%; Change in amplitude response [11]: 0%; Change in amplitude response [12]: -35%; Change in amplitude response [13]: 0% |
| < 2 | < 2 | < 2 | < 2 | -4 | -12 | -57 | COC(=O)[C@@H](CCSC)NC(=O)[C@H](CC(C)C)NC(=O)CN(C)C(=O)[C@H](Cc1ccccc1)NC(=O)[C@@H](Cc1ccccc1)NC(=O)[C@H](CCC(N)=O)NC(=O)[C@H](CCC(N)=O)NC(=O)C1CCCN1C(=O)OC(C)(C)C (stereo in doubt) | Change in amplitude response [14]: 7%; Change in amplitude response [15]: -29% |
| – | – | – | – | -36 | – | – | COC(=O)[C@@H](CCSC)NC(=O)[C@H](CC(C)C)NC(=O)CN(C)C(=O)[C@H](Cc1ccccc1)NC(=O)[C@@H](Cc1ccccc1)NC(=O)[C@H](CCC(N)=O)NC(=O)[C@H](CCC(N)=O)NC(=O)C1CCCN1C(=O)[C@H](CCCCNC(=O)OCc1ccccc1)NC(=O)C1CCCN1C(=O)[C@H](CCCN=C(N)N)NC(=O)OCc1ccccc1 (stereo in doubt) | Change in amplitude response [16]: -24%; Change in amplitude response [17]: -15% |
| 3 | 2.3 | < 2 | 10 | -43 | -54 | -74 | COC(=O)[C@@H](CCSC)NC(=O)[C@H](CC(C)C)SCCNC(=O)[C@H](Cc1ccccc1)NC(=O)[C@@H](Cc1ccccc1)NC(=O)[C@H](CCC(N)=O)NC(=O)[C@H](CCC(N)=O)NC(=O)C1CCCN1C(=O)OC(C)(C)C (stereo in doubt) | Change in amplitude response [6]: 40%; Change in amplitude response [8]: -28% |
| < 2 | < 2 | < 2 | < 2 | – | – | – | COC(=O)[C@H](CCSC)NC(=O)[C@H](CC(C)C)NC(=O)[C@@H](Cc1c[nH]c2ccccc12)NC(=O)[C@H](Cc1ccccc1)NC(=O)[C@@H](Cc1ccccc1)NC(=O)[C@H](CCCCN)NC(=O)[C@H](CC(N)=O)NC(=O)C1CCCN1C(=O)[C@H](CCCCN)NC(=O)C1CCCN1C(=O)[C@@H](N)CCCN=C(N)N (stereo in doubt) | Change in amplitude response [18]: 8%; Change in amplitude response [19]: 9%; Change in amplitude response [20]: -54% |
